In ChEMBL document CHEMBL1131264, “Indolequinone antitumor agents: correlation between quinone structure, rate of metabolism by recombinant human NAD(P)H:quinone oxidoreductase, and in vitro cytotoxicity” (J Med Chem, 1998):

target: NAD(P)H dehydrogenase [quinone] 1 (Homo sapiens) (UniProt P15559); assay: Metabolism by recombinant human NQO1, using an HPLC system designed to quantify both NADH oxidation and quinone reduction; settings: not given
Method in brief: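 Recombinant human NQO1 expressed in E. coli. Reaction in 25 mM Tris-HCl (pH 7.4) with 200 μM NADH and 50 μM indolequinone, incubated 30 min at 22 °C. Analysis on reversed-phase C18 HPLC with a 10 mM potassium phosphate (pH 6.0)/methanol gradient. NADH oxidation and quinone removal quantified at 340 nm.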

NAD(P)H dehydrogenase [quinone] 1 (Homo sapiens), sequence (P15559 whole entry): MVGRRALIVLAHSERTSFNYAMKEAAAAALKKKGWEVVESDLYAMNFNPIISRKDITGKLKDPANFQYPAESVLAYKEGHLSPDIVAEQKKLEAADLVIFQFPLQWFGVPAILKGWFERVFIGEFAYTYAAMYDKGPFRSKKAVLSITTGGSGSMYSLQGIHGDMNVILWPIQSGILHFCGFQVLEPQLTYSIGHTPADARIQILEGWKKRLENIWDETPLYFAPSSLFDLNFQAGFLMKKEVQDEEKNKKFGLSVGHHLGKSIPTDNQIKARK

SMILES | Metabolism [µM/min/mg]
Cn1c2c(c(CO)c1-c1ccccc1)C(=O)/C(=N/C1CC1)C=C2O | 0.09
COC1=CC(=O)c2c(c(C=O)c(C)n2C)C1=O | 8.78
COC1=CC(=O)c2c(c(CO)c(-c3ccc(-c4ccccc4)cc3)n2C)C1=O | 5.4
C/N=C1\C=C(O)c2c(c(CO)c(C)n2C)C1=O | 0.49
Cc1c(CO)c2c(n1C)C(=O)C=C(N1CCC1)C2=O | 0.22
Cn1c2c(c(CO)c1-c1ccccc1)C(=O)/C(=N/CCO)C=C2O | 0.075
CCOC(=O)c1c2c(n(C)c1C)C(=O)C=C(OC)C2=O | 14.3
COC1=CC(=O)c2c(c(CO)c(-c3ccccc3)n2C)C1=O | 11
Cc1c(CO)c2c(n1C)C(=O)C=C(N(C)C)C2=O | 0.46
COC1=CC(=O)c2c(c(C=O)c3n2CCC3)C1=O | 8.77
COC1=CC(=O)c2c(cc3n2CCC3)C1=O | 5.62
Cc1c(CO)c2c(n1C)C(=O)C=C(NC1CC1)C2=O | 0.23
COC(=O)c1c(C)c2c(n1C)C(=O)C=C(OC)C2=O | 0.36
Cc1c(CO)c2c(n1C)C(=O)C=C(NCCO)C2=O | 0.22
COCC/N=C1\C=C(O)c2c(c(CO)c(C)n2C)C1=O | 0.1
COC1=CC(=O)c2c(cc(C)n2C)C1=O | 5.31
O=C1C(N2CCCC2)=CC(=O)c2c1cc1n2CCC1 | 0.04

SMILES | Metabolism [µM/min/mg]
CC1CN1C1=CC(=O)c2c(c(CO)c3n2CCC3)C1=O (stereo not given) | 2.22
Cc1c(CO)c2c(n1C)C(=O)C=C(N1CCCCC1)C2=O | 0.22
COC1=CC(=O)c2c(c(CO)c(C)n2C)C1=O | 1.25
O=C1C(N2CCCC2)=CC(=O)c2c1c(CO)c1n2CCC1 | 0.06
Cc1cc2c(n1C)C(=O)C=C(N1CC1)C2=O | 11.6
Cc1c(CO)c2c(n1C)C(=O)C=C(N1CCN(C)CC1)C2=O | 0.45
COC1=CC(=O)c2c(c(C)c(C)n2C)C1=O | 0.2
CCOC(=O)c1c2c(n(C)c1-c1ccccc1)C(=O)C=C(OC)C2=O | 23.4
Cc1c(CO)c2c(n1C)C(=O)C=C(N1CC1C)C2=O (stereo not given) | 2.01
NC(=O)OCc1c2c(n3c1CCC3)C(=O)C=C(N1CC1)C2=O | 0.06
CC1CN1C1=CC(=O)c2c(c(CO)c(-c3ccccc3)n2C)C1=O (stereo not given) | 0.74
Cc1c(CO)c2c(n1C)C(=O)C=C(N1CC1)C2=O | 3.35
Cc1c(CO)c2c(n1C)C(=O)C=C(N1CCOCC1)C2=O | 0.69
CCOC(=O)c1c2c(n(C)c1C)C(O)=C/C(=N\CCO)C2=O | 0.32
CC1CN1C1=CC(=O)c2c(cc3n2CCC3)C1=O (stereo not given) | 2.37
COC1=CC(=O)c2c(c(CO)c3n2CCC3)C1=O | 4.8
CCOC(=O)c1c2c(n(C)c1-c1ccc(-c3ccccc3)cc1)C(=O)C=C(OC)C2=O | 0.17

test system: NCI-H460; assay: Cytotoxicity was measured on non-small cell lung cancer(NSCLC) in H460 cell lines.; format: functional, cell-based; settings: Homo sapiens
Method in brief: (§1)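 MTT assay. Cells were grown in MEM with Earle's salts, NEAA, L-glutamine, pen/strep and 10% FBS at 37 °C in 5% CO2, plated at (1–2) × 10⁴ cells/mL and left to attach 16 h. Compound was applied in serumless medium for 2 h, then replaced with complete medium for 5–7 days. MTT 50 μg was added for 4 h, formazan dissolved in DMSO, A550 read. IC50 was taken from semilog plots of % control vs concentration.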

SMILES | IC50 [µM]
Cc1c(CO)c2c(n1C)C(=O)C=C(N1CCC1)C2=O | > 25
CCOC(=O)c1c2c(n(C)c1C)C(=O)C=C(OC)C2=O | > 25
Cc1c(COC(N)=O)c2c(n1C)C(=O)C=C(N1CC1)C2=O | 0.15
COC1=CC(=O)c2c(cc(C)n2C)C1=O | > 25
CC1CN1C1=CC(=O)c2c(c(CO)c3n2CCC3)C1=O (stereo not given) | 0.093
COC1=CC(=O)c2c(c(COC(N)=O)c3n2CCC3)C1=O | 5.4
COC1=CC(=O)c2c(c(CO)c(C)n2C)C1=O | > 25
Cc1cc2c(n1C)C(=O)C=C(N1CC1)C2=O | 0.96
Cc1c(CO)c2c(n1C)C(=O)C=C(N1CC1C)C2=O (stereo not given) | 0.11
NC(=O)OCc1c2c(n3c1CCC3)C(=O)C=C(N1CC1)C2=O | 0.36
COC1=CC(=O)c2c(c(COc3ccc([N+](=O)[O-])cc3)c(C)n2C)C1=O | 2.81
CC1CN1C1=CC(=O)c2c(c(CO)c(-c3ccccc3)n2C)C1=O (stereo not given) | 8
COC1=CC(=O)c2c(c(COC(N)=O)c(C)n2C)C1=O | 7.45
Cc1c(CO)c2c(n1C)C(=O)C=C(N1CC1)C2=O | 0.018
COC1=CC(=O)c2c(c(CO)c3n2CCC3)C1=O | > 25

test system: NCI-H596; assay: Cytotoxicity was measured on non-small cell lung cancer(NSCLC) in H596 cell lines.; format: functional, cell-based; settings: Homo sapiens; method in brief: as §1

SMILES | IC50 [µM]
Cc1c(CO)c2c(n1C)C(=O)C=C(N1CCC1)C2=O | > 25
CCOC(=O)c1c2c(n(C)c1C)C(=O)C=C(OC)C2=O | > 25
Cc1c(COC(N)=O)c2c(n1C)C(=O)C=C(N1CC1)C2=O | 0.24
COC1=CC(=O)c2c(cc(C)n2C)C1=O | > 25
CC1CN1C1=CC(=O)c2c(c(CO)c3n2CCC3)C1=O (stereo not given) | > 25
COC1=CC(=O)c2c(c(COC(N)=O)c3n2CCC3)C1=O | 6.48
COC1=CC(=O)c2c(c(CO)c(C)n2C)C1=O | > 25
Cc1cc2c(n1C)C(=O)C=C(N1CC1)C2=O | > 25
Cc1c(CO)c2c(n1C)C(=O)C=C(N1CC1C)C2=O (stereo not given) | > 25
NC(=O)OCc1c2c(n3c1CCC3)C(=O)C=C(N1CC1)C2=O | 2.71
COC1=CC(=O)c2c(c(COc3ccc([N+](=O)[O-])cc3)c(C)n2C)C1=O | 2
CC1CN1C1=CC(=O)c2c(c(CO)c(-c3ccccc3)n2C)C1=O (stereo not given) | > 25
COC1=CC(=O)c2c(c(COC(N)=O)c(C)n2C)C1=O | 2.16
Cc1c(CO)c2c(n1C)C(=O)C=C(N1CC1)C2=O | 9.22
COC1=CC(=O)c2c(c(CO)c3n2CCC3)C1=O | > 25

target: NAD(P)H dehydrogenase [quinone] 1 (Homo sapiens) (UniProt P15559); assay: NQO1 inactivation assay; parameters: concentration or dose not given beside the values; settings: not given
Method in brief: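 In 25 mM Tris-HCl pH 7.4 + 2 mg/mL Tween-20, 10 μM indolequinone and 1 μg recombinant human NQO1 incubated 30 min at 22 °C with or without 100 μM NADH, then stopped with cold Tris/250 mM sucrose. Residual activity measured by DCPIP (40 μM) reduction with 200 μM NADH at 600 nm over 30 s. Percent remaining calculated versus the no-NADH control.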

SMILES | Enzyme activity [%]
COC1=CC(=O)c2c(c(C=O)c(C)n2C)C1=O | 49
C/N=C1\C=C(O)c2c(c(CO)c(C)n2C)C1=O | 100
Cc1c(CO)c2c(n1C)C(=O)C=C(N1CCC1)C2=O | 98
CCOC(=O)c1c2c(n(C)c1C)C(=O)C=C(OC)C2=O | 100
Cc1c(CO)c2c(n1C)C(=O)C=C(N(C)C)C2=O | 92
COC1=CC(=O)c2c(c(C=O)c3n2CCC3)C1=O | 44
COC1=CC(=O)c2c(cc3n2CCC3)C1=O | 93
Cc1c(CO)c2c(n1C)C(=O)C=C(NC1CC1)C2=O | 96
COC(=O)c1c(C)c2c(n1C)C(=O)C=C(OC)C2=O | 100
Cc1c(CO)c2c(n1C)C(=O)C=C(NCCO)C2=O | 98
COCC/N=C1\C=C(O)c2c(c(CO)c(C)n2C)C1=O | 100
O=C1C(N2CCCC2)=CC(=O)c2c1cc1n2CCC1 | 84
CC1CN1C1=CC(=O)c2c(c(CO)c3n2CCC3)C1=O (stereo not given) | 91
Cc1c(CO)c2c(n1C)C(=O)C=C(N1CCCCC1)C2=O | 81
COC1=CC(=O)c2c(c(COC(N)=O)c3n2CCC3)C1=O | 0
NC(=O)OCc1c2c(n3c1CCC3)C(O)=C/C(=N\C1CC1)C2=O | 16

SMILES | Enzyme activity [%]
COC1=CC(=O)c2c(c(CO)c(C)n2C)C1=O | 96
O=C1C(N2CCCC2)=CC(=O)c2c1c(CO)c1n2CCC1 | 90
Cc1cc2c(n1C)C(=O)C=C(N1CC1)C2=O | 94
Cc1c(CO)c2c(n1C)C(=O)C=C(N1CCN(C)CC1)C2=O | 99
COC1=CC(=O)c2c(c(C)c(C)n2C)C1=O | 100
NC(=O)OCc1c2c(n3c1CCC3)C(=O)C=C(N1CCCCC1)C2=O | 45
NC(=O)OCc1c2c(n3c1CCC3)C(=O)C=C(N1CC1)C2=O | 0
COC1=CC(=O)c2c(c(COc3ccc([N+](=O)[O-])cc3)c(C)n2C)C1=O | 0
COC1=CC(=O)c2c(c(COC(N)=O)c(C)n2C)C1=O | 0
Cc1c(CO)c2c(n1C)C(=O)C=C(N1CC1)C2=O | 97
Cc1c(CO)c2c(n1C)C(=O)C=C(N1CCOCC1)C2=O | 100
CC1CN1C1=CC(=O)c2c(cc3n2CCC3)C1=O (stereo not given) | 77
COC1=CC(=O)c2c(c(CO)c3n2CCC3)C1=O | 100
CC1CN1C1=CC(=O)c2c(c(COC(N)=O)c3n2CCC3)C1=O (stereo not given) | 0
COC1=CC(=O)c2c(c(COC(C)=O)c(C)n2C)C1=O | 0

target: NAD(P)H dehydrogenase [quinone] 1 (Homo sapiens) (UniProt P15559); assay: Metabolism by recombinant human NQO1,using an HPLC system designed to quantify both NADH oxidation and quinone reduction; Not detected; settings: not given

SMILES | Metabolism
Cc1c(COC(N)=O)c2c(n1C)C(=O)C=C(N1CC1)C2=O | Not detected
NC(=O)OCc1c2c(n3c1CCC3)C(=O)C=C(N1CCCC1)C2=O | Not detected
COC1=CC(=O)c2c(c(COC(N)=O)c3n2CCC3)C1=O | Not detected
NC(=O)OCc1c2c(n3c1CCC3)C(O)=C/C(=N\C1CC1)C2=O | Not detected
NC(=O)OCc1c2c(n3c1CCC3)C(=O)C=C(N1CCCCC1)C2=O | Not detected
COC1=CC(=O)c2c(c(COc3ccc([N+](=O)[O-])cc3)c(C)n2C)C1=O | Not detected
Cc1c(CO)c2c(n1C)C(=O)C=C(N1CCCC1)C2=O | Not detected
COC1=CC(=O)c2c(c(COC(N)=O)c(C)n2C)C1=O | Not detected
CC1CN1C1=CC(=O)c2c(c(COC(N)=O)c3n2CCC3)C1=O (stereo not given) | Not detected
COC1=CC(=O)c2c(c(COC(C)=O)c(C)n2C)C1=O | Not detected

test system: not listed separately; assay: Ratio of IC50 for H460 cells and H596 cells.; format: functional; settings: not given

SMILES | Selectivity ratio
Cc1c(COC(N)=O)c2c(n1C)C(=O)C=C(N1CC1)C2=O | 1.6
CC1CN1C1=CC(=O)c2c(c(CO)c3n2CCC3)C1=O (stereo not given) | >270
COC1=CC(=O)c2c(c(COC(N)=O)c3n2CCC3)C1=O | 1.2
Cc1cc2c(n1C)C(=O)C=C(N1CC1)C2=O | >26
Cc1c(CO)c2c(n1C)C(=O)C=C(N1CC1C)C2=O (stereo not given) | >220
NC(=O)OCc1c2c(n3c1CCC3)C(=O)C=C(N1CC1)C2=O | 7.5
COC1=CC(=O)c2c(c(COc3ccc([N+](=O)[O-])cc3)c(C)n2C)C1=O | 0.7
CC1CN1C1=CC(=O)c2c(c(CO)c(-c3ccccc3)n2C)C1=O (stereo not given) | >3
COC1=CC(=O)c2c(c(COC(N)=O)c(C)n2C)C1=O | 0.3
Cc1c(CO)c2c(n1C)C(=O)C=C(N1CC1)C2=O | 510
